Experimental data published in ChEMBL document CHEMBL4406918, “Inhibitory Effects of Multivalent Polypeptides on the Proliferation and Metastasis of Breast Cancer Cells” (ACS Med Chem Lett, 2019).
Activity calls are given as the source filed them. The rule behind the calls is not given here. Where a SMILES comes first, the peptide text is derived from it. Side-chain parts run from the residue outwards.

What was measured:
[1] = Toxicity in BALB/c mouse xenografted with mouse 4T1 cells assessed as induction of morphological lesions in heart at 10 mg/kg administered intratumorally and measured after 24 days by H and E staining based inverted optical microscopic method; assay type: organism-based; details: in vivo, other, 576 h
4T1 [2] = experiment: Induction of apoptosis in mouse 4T1 cells at 0.8 mM incubated for 24 hrs by PI staining based inverted microscopic method; assay type: functional, cell-based
Method in brief: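 Live–dead staining of 4T1 cells after 24 h exposure, with PI uptake imaged microscopically. A higher 0.8 mM dose was also tested.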

4T1 [3] = experiment: Induction of cell cycle arrest in mouse 4T1 cells assessed as accumulation at G0/G1 phase at 0.4 mM incubated for 24 hrs by PI staining based flow cytometric analysis (reference value: 37.78%); assay type: functional
[4] = Toxicity in BALB/c mouse xenografted with mouse 4T1 cells assessed as induction of morphological lesions in kidney at 10 mg/kg administered intratumorally and measured after 24 days by H and E staining based inverted optical microscopic method; assay type: organism-based; details: in vivo, other, 576 h
Erythrocyte = experiment: Hemolytic activity in BALB/c mouse RBC at 3.2 mM incubated for 2 hrs by UV-Vis spectrophotometric analysis; assay type: ADME, cell-based; details: 3200 µM
Method in brief: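 Hemolysis assay on red blood cells with dendrimers up to 3.2 mM. Result is expressed as hemolysis rate, with under 5% taken as acceptable.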

4T1 [5] = experiment: Induction of cell cycle arrest in mouse 4T1 cells assessed as accumulation at S phase at 0.4 mM incubated for 24 hrs by PI staining based flow cytometric analysis (Rvb =42.35%); assay type: functional
4T1 [6] = experiment: Antitumour activity against mouse 4T1 cells xenografted in BALB/c mouse assessed as increase in damage of tumor tissue at 10 mg/kg administered intratumorally and measured after 24 days by H and E staining based inverted optical microscopic method; assay type: functional, organism-based
Method in brief: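 Tumours from 4T1-bearing BALB/c mice given 6 doses of 10 mg/kg (saline control) were sectioned and stained with H&E, plus CD31, Ki-67 and TUNEL.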

[7] = Toxicity in BALB/c mouse xenografted with mouse 4T1 cells assessed as change in blood urea nitrogen level at 10 mg/kg administered intratumorally and measured after 24 days; assay type: organism-based; details: in vivo, other, 576 h
4T1 [8] = experiment: Antitumour activity against mouse 4T1 cells xenografted in BALB/c mouse assessed as reduction in number of lung tumor metastatic nodules at 10 mg/kg administered intratumorally and measured after 24 days by H and E staining based inverted optical microscopic method; assay type: functional, organism-based
Method in brief: (§1)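 After 6 doses of 10 mg/kg to 4T1 tumour-bearing BALB/c mice (saline control), lungs were photographed whole and examined histopathologically for the number and size of metastatic nodules.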

4T1 [9] = experiment: Antiproliferative activity against mouse 4T1 cells assessed as cell death at 0.2 mM incubated for 24 hrs by MTT assay relative to control; assay type: functional
Method in brief: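 Mouse 4T1 breast cancer cells exposed for 24 h (doses include 0.1 and 0.2 mM), then read by MTT for viability or cell death. Mean ± SD, n = 6.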

4T1 [10] = experiment: Antiinvasive activity in mouse 4T1 cells assessed as inhibition of cell invasion at 0.2 mM incubated for 24 hrs by crystal violet staining based matrigel invasion assay relative to control; assay type: functional; details: 4T1, 24 h
Method in brief: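 4T1 cells, Matrigel-coated Transwell invasion with 0.2 mM compound. Invasion rate comes from counting cells on the underside of the Matrigel-coated porous membrane, relative to untreated control. Mean ± SD, n = 3.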

[11] = target: Matrix metalloproteinase-9 (Mus musculus) (UniProt P41245); experiment: Residual MMP9 activity in mouse 4T1 cells at 0.2 mM incubated for 24 hrs by coomassie brilliant blue staining based gelatin zymography assay relative to control
4T1 [12] = experiment: Induction of apoptosis in mouse 4T1 cells assessed as necrotic cells at 0.4 mM incubated for 24 hrs by Annexin V-FITC/PI based FACS analysis (reference value: 0.47%); assay type: functional
[13] = Toxicity in BALB/c mouse xenografted with mouse 4T1 cells assessed as induction of morphological lesions in liver at 10 mg/kg administered intratumorally and measured after 24 days by H and E staining based inverted optical microscopic method; assay type: organism-based; details: in vivo, other, 576 h
[14] = Toxicity in BALB/c mouse xenografted with mouse 4T1 cells assessed as change in serum creatinine level at 10 mg/kg administered intratumorally and measured after 24 days; assay type: organism-based; details: in vivo, other, 576 h
[15] = Stability in fetal bovine serum assessed as parent compound remaining measured after 12 hrs by RP-HPLC analysis; assay type: ADME, cell-free, Bos taurus; details: cattle, read-out: Stability
Method in brief: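 Peptides incubated in serum, and the fraction of intact YSL was measured over time up to 12 h, including a 4 h point.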

4T1 [16] = experiment: Antitumour activity against mouse 4T1 cells xenografted in BALB/c mouse assessed as reduction in size of lung tumor metastatic nodules at 10 mg/kg administered intratumorally and measured after 24 days by H and E staining based inverted optical microscopic method; assay type: functional, organism-based; method in brief: as §1
4T1 [17] = experiment: Induction of cell cycle arrest in mouse 4T1 cells assessed as accumulation at G2/M phase at 0.4 mM incubated for 24 hrs by PI staining based flow cytometric analysis (reference value: 19.82%); assay type: functional
4T1 [18] = experiment: Induction of apoptosis in mouse 4T1 cells assessed as late apoptotic cells at 0.4 mM incubated for 24 hrs by Annexin V-FITC/PI based FACS analysis (reference value: 6.62%); assay type: functional
4T1 [19] = experiment: Antitumour activity against mouse 4T1 cells xenografted in BALB/c mouse assessed as inhibition in tumor growth at 10 mg/kg administered intratumorally and measured every 3 days for 24 days; assay type: functional, organism-based
Method in brief: (§2)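 BALB/c mice bearing subcutaneous 4T1 tumours received 6 doses of 10 mg/kg, with equal YSL-monomer molar amounts across compounds and saline as control. Tumour volume growth curves and body weights were tracked. Mean ± SD, n = 5.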

4T1 [20] = experiment: Antiproliferative activity against mouse 4T1 cells at 0.1 mM incubated for 24 hrs by MTT assay; assay type: functional, cell-based
4T1 [21] = experiment: Inhibition of cell migration in mouse 4T1 cells assessed as wound closure rate at 0.2 mM measured up to 36 hrs by inverted optical microscopic method based wound healing assay (reference value: 82%); assay type: functional; parameters: scale not given: the % may be the effect or the level left
4T1 [22] = experiment: Induction of apoptosis in mouse 4T1 cells assessed as early apoptotic cells at 0.4 mM incubated for 24 hrs by Annexin V-FITC/PI based FACS analysis (reference value: 0.76%); assay type: functional
4T1 [23] = experiment: Inhibition of metastasis in mouse 4T1 cells assessed as disruption in F-actin arrangement at 0.2 mM incubated for 24 hrs by Hoechst 33342 staining based confocal laser scanning microscopic method; assay type: functional, cell-based
Method in brief: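 After 24 h at 0.2 mM, 4T1 cells were stained for F-actin with Alexa Fluor 488 phalloidin and for nuclei with Hoechst 33342, then imaged by fluorescence for cytoskeletal arrangement and cell morphology.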

[24] = Toxicity in BALB/c mouse xenografted with mouse 4T1 cells assessed as change in body weight at 10 mg/kg administered intratumorally and measured after 24 days; assay type: organism-based; details: in vivo, other, 576 h; method in brief: as §2
4T1 [25] = experiment: Inhibition of cell migration in mouse 4T1 cells assessed as migration frequency at 0.2 mM incubated for 24 hrs by crystal violet staining based transwell assay relative to control; assay type: functional; parameters: scale not given: the % may be the effect or the level left
Method in brief: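 4T1 cells, Transwell migration with 24 h exposure to 0.2 mM. Migration rate comes from counting cells on the bottom of the porous membrane. Mean ± SD, n = 3.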

4T1 [26] = experiment: Induction of apoptosis in mouse 4T1 cells assessed as viable cells at 0.4 mM incubated for 24 hrs by Annexin V-FITC/PI based FACS analysis (reference value: 92.2%); assay type: functional; details: 4T1, 24 h, read-out: Activity
4T1 [27] = experiment: Antitumour activity against mouse 4T1 cells xenografted in BALB/c mouse assessed as increase in number of TUNEL positive cells at 10 mg/kg administered intratumorally and measured after 24 days by H and E staining based inverted optical microscopic method; assay type: functional, organism-based
Method in brief: (§3)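 BALB/c mice bearing subcutaneous 4T1 tumours received 6 doses at 10 mg/kg body weight, matched for YSL monomer molar amount, with saline as control. Tumour sections were stained for H&E, CD31, Ki-67 and TUNEL. n = 5.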

[28] = Toxicity in BALB/c mouse xenografted with mouse 4T1 cells assessed as induction of morphological lesions in spleen at 10 mg/kg administered intratumorally and measured after 24 days by H and E staining based inverted optical microscopic method; assay type: organism-based; details: in vivo, other, 576 h
4T1 [29] = experiment: Inhibition of metastasis in mouse 4T1 cells assessed as cell shrinkage at 0.2 mM incubated for 24 hrs by Hoechst 33342 staining based confocal laser scanning microscopic method; assay type: functional
Method in brief: (§4)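 After 24 h treatment, 4T1 cells were stained with Alexa Fluor 488 phalloidin for F-actin and Hoechst 33342 for nuclei, then imaged by fluorescence microscopy to assess cytoskeleton and cell morphology.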

4T1 [30] = experiment: Inhibition of metastasis in mouse 4T1 cells assessed as formation of pseudopods at 0.2 mM incubated for 24 hrs by SEM analysis; assay type: functional, cell-based
Method in brief: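 4T1 cells treated 24 h, then imaged by scanning electron microscopy for pseudopod formation. Dendrimers were tested at 0.2 mM and the reference at 10–5 mM.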

4T1 [31] = experiment: Inhibition of metastasis in mouse 4T1 cells assessed as shortening in actin filaments at 0.2 mM incubated for 24 hrs by Hoechst 33342 staining based confocal laser scanning microscopic method; assay type: functional, cell-based; method in brief: as §4
4T1 [32] = experiment: Antitumour activity against mouse 4T1 cells xenografted in BALB/c mouse assessed as increase in cytotoxic tumor cell death at 10 mg/kg administered intratumorally and measured after 24 days by H and E staining based inverted optical microscopic method; assay type: functional, organism-based; method in brief: as §3

Chain of Matrix metalloproteinase-9 (Mus musculus) (P41245 whole entry): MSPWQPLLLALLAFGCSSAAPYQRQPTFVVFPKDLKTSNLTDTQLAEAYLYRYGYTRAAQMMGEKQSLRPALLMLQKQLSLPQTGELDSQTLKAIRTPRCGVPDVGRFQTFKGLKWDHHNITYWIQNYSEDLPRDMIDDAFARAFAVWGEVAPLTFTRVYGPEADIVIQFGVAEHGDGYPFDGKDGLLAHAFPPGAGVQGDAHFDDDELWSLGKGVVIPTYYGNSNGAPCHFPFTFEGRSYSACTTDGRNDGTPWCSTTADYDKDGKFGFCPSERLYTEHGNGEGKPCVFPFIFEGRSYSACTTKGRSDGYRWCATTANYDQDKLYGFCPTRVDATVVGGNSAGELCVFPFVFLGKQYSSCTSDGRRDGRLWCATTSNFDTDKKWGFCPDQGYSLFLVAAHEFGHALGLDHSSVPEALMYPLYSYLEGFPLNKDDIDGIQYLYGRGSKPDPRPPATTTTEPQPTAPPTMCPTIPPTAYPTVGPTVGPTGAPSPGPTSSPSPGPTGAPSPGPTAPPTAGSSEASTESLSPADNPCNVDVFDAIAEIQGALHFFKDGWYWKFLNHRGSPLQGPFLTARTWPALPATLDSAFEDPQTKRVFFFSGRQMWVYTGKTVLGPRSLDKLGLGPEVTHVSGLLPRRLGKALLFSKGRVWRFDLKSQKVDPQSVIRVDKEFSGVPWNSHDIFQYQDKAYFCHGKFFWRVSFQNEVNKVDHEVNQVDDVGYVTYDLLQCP

Row | Structure (SMILES) | Activity [1] | Activity (4T1 [2]) | Activity (4T1 [3]) | Activity [4] | Activity (Erythrocyte) | Activity (4T1 [5]) | Activity (4T1 [6]) | Activity [7] | Activity (4T1 [8]) | Activity (4T1 [9]) | inhibition at 200 µM (4T1 [10]) | residual activity [11] | Activity (4T1 [12]) | Activity [13] | Activity [14] | remaining at 12 h [15] | Activity (4T1 [16]) | Activity (4T1 [17]) | Activity (4T1 [18]) | Activity (4T1 [20]) | other results
1 | COC(=O)[C@H](CCCCNC(=O)[C@H](CC(C)C)NC(=O)[C@H](CO)NC(=O)[C@@H](N)Cc1ccc(O)cc1)NC(=O)[C@H](CC(C)C)NC(=O)[C@H](CO)NC(=O)[C@@H](N)Cc1ccc(O)cc1 (H-YSLK([Leu-Ser-Tyr])-OMe) | Non-Toxic | Active | 37.72% | Non-Toxic | Non-Toxic | 47.25% | Active | Non-Toxic | Active | 5% | 70% | 75% | 0.26% | Non-Toxic | Non-Toxic | > 80% | Active | 15.35% | 18.8% | inactive | Activity (4T1 [19]): Active; Activity (4T1 [21]): 79%; Activity (4T1 [22]): 0.77%; F-actin disruption (qualitative) (4T1 [23]): Active; Activity [24]: Non-Toxic; Activity (4T1 [25]): 68%; viability at 400 µM (4T1 [26]): 80.2%; Activity (4T1 [27]): Active; Activity [28]: Non-Toxic
2 | COC(=O)[C@H](CCCCNC(=O)[C@H](CCCCNC(=O)[C@H](CC(C)C)NC(=O)[C@H](CO)NC(=O)[C@@H](N)Cc1ccc(O)cc1)NC(=O)[C@H](CC(C)C)NC(=O)[C@H](CO)NC(=O)[C@@H](N)Cc1ccc(O)cc1)NC(=O)[C@H](CCCCNC(=O)[C@H](CC(C)C)NC(=O)[C@H](CO)NC(=O)[C@@H](N)Cc1ccc(O)cc1)NC(=O)[C@H](CC(C)C)NC(=O)[C@H](CO)NC(=O)[C@@H](N)Cc1ccc(O)cc1 | Non-Toxic | Active | 38.06% | Non-Toxic | Non-Toxic | 46.98% | Active | Non-Toxic | Active | 10% | 41% | 70% | 1.23% | Non-Toxic | Non-Toxic | > 80% | Active | 15.31% | 20.4% | inactive | inhibition (4T1 [29]): Active; inhibition (4T1 [30]): inactive; inhibition (4T1 [31]): Active; Activity (4T1 [21]): 76%; Activity (4T1 [22]): 0.7%; F-actin disruption (qualitative) (4T1 [23]): Active; Activity [24]: Non-Toxic; Activity (4T1 [25]): 39%; Activity (4T1 [32]): Active; viability at 400 µM (4T1 [26]): 77.7%; Activity (4T1 [27]): Active; Activity [28]: Non-Toxic
